From ChEMBL document CHEMBL4196066, “Design and synthesis of furyl/thineyl pyrroloquinolones based on natural alkaloid perlolyrine, lead to the discovery of potent and selective PDE5 inhibitors” (Eur J Med Chem, 2018)

Columns and labels:
Oryctolagus cuniculus = assay: Vasorelaxant activity in iv dosed New Zealand rabbit assessed as induction of ICP change in response to electrically pelvic nerve stimulation administered as bolus dose; assay type: functional
[1] = MRT in Wistar rat at 2 mg/kg, iv; assay type: ADME, organism-based; settings: in vivo
[2] = Half life in Wistar rat at 2 mg/kg, iv; assay type: ADME, organism-based; settings: in vivo
[3] = Clearance in Wistar rat at 2 mg/kg, iv; assay type: ADME, organism-based; settings: in vivo
Thoracic aorta = assay: Vasorelaxant activity in norepinephrine-pretreated New Zealand rabbit thoracic aorta assessed as increase in aortic relaxation at 1 uM measured after 15 mins relative to control; assay type: functional, Oryctolagus cuniculus; set-up: scale not given: the % may be the effect or the level left
How it was run: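 Thoracic aortic rings from New Zealand white rabbits were held in Krebs buffer at 2 g resting tension (0%) and equilibrated 2 h. Rings were contracted to maximum with 1 µM norepinephrine (100%). Compounds were added cumulatively at 15 min intervals, with tension recorded 15 min after each dose. Relaxation % = (max − recorded)/(max − 2 g) × 100; n = 1–2 rings.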

[4] = Tmax in Wistar rat at 15 mg/kg, po; assay type: ADME, organism-based; settings: in vivo
[5] = target: cGMP-inhibited 3',5'-cyclic phosphodiesterase 3B (Homo sapiens) (UniProt Q13370); assay: Inhibition of N-terminal GST-tagged recombinant human PDE3B (592 end residues) expressed in Baculovirus infected Sf9 insect cells at 8 uM using FAM-cAMP as substrate after 1 hr by fluorescence polarization assay relative to control
cGMP-inhibited 3',5'-cyclic phosphodiesterase 3B (Homo sapiens), sequence (Q13370 whole entry, looked up): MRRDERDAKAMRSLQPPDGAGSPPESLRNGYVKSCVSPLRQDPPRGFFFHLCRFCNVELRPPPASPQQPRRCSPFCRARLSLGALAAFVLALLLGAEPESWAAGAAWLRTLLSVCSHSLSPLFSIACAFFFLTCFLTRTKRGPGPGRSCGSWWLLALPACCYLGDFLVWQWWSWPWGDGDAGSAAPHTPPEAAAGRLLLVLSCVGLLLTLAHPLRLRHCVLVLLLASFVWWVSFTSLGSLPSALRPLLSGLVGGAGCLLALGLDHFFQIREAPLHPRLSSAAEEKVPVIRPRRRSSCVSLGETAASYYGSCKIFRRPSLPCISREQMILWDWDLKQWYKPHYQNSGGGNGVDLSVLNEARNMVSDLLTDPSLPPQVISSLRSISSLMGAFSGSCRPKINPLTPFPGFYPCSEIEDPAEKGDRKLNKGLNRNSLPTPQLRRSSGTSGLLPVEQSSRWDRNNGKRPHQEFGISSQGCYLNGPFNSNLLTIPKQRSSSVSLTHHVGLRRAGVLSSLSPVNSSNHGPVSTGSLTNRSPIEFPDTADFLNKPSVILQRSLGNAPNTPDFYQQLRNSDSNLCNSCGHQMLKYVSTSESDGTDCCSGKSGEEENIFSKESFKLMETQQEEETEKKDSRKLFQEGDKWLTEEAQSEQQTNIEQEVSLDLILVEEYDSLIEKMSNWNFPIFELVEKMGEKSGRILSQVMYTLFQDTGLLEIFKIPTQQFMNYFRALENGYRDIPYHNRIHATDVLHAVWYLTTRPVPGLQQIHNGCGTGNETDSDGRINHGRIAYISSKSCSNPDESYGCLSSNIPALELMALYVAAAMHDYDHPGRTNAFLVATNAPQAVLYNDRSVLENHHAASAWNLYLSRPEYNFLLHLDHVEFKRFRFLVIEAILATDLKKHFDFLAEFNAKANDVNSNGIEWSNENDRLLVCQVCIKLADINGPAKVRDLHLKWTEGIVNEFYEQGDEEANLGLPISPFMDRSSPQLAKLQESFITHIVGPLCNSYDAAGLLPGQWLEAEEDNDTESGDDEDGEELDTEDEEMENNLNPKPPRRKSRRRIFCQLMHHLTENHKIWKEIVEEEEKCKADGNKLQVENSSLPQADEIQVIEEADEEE

Rattus norvegicus [6] = assay: Volume of distribution at steady state in Wistar rat at 15 mg/kg, po; assay type: ADME, organism-based; settings: in vivo
Homo sapiens [7] = organism: Homo sapiens; assay: Selectivity ratio of IC50 for N-terminal FLAG-tagged human PDE2A1 (2 to 941 residues) to IC50 for N-terminal GST-tagged full length recombinant human PDE5A1 catalytic domain
[8] = Volume of distribution at steady state in Wistar rat at 2 mg/kg, iv; assay type: ADME, organism-based; settings: in vivo, read-out: Vdss
[9] = target: cGMP-dependent 3',5'-cyclic phosphodiesterase (Homo sapiens) (UniProt O00408); assay: Inhibition of N-terminal FLAG-tagged human PDE2A1 (2 to 941 residues) expressed in Baculovirus infected Sf9 insect cells at 8 uM using FAM-cAMP as substrate after 1 hr by fluorescence polarization assay relative to control
cGMP-dependent 3',5'-cyclic phosphodiesterase (Homo sapiens), sequence (O00408 whole entry, the tested form may be a part): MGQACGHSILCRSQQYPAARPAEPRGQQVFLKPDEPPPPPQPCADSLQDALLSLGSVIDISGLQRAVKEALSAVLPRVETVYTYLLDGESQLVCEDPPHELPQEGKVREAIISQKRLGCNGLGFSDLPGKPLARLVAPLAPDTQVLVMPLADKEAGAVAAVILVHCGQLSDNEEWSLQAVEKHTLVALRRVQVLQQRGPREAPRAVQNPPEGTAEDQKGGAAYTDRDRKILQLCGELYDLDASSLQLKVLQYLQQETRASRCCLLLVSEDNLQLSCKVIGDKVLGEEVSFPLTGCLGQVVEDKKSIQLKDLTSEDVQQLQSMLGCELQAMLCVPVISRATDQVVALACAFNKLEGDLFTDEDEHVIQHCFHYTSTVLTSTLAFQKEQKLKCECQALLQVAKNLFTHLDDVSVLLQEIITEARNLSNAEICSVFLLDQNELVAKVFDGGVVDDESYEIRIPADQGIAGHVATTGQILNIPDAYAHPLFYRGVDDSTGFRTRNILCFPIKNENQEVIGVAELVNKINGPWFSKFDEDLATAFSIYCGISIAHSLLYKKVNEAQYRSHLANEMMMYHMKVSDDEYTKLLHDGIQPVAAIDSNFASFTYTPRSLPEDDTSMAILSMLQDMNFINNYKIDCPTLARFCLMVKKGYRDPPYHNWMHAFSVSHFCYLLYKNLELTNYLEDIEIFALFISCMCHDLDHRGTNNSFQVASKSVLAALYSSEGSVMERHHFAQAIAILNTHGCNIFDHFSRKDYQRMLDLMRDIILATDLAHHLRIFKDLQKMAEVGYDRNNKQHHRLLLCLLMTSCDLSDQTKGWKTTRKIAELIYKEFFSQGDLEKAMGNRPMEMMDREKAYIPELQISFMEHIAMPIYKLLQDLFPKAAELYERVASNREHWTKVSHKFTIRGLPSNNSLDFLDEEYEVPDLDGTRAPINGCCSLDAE

[10] = MRT in Wistar rat at 15 mg/kg, po; assay type: ADME, organism-based; settings: in vivo
Homo sapiens [11] = organism: Homo sapiens; assay: Selectivity ratio of IC50 for N-terminal GST-tagged full length recombinant human PDE6C to IC50 for N-terminal GST-tagged full length recombinant human PDE5A1 catalytic domain
Rattus norvegicus [12] = assay: (§1) AUC (0 to infinity) in Wistar rat at 15 mg/kg, po; assay type: ADME, organism-based; set-up: dose 15 mg/kg, route oral, time infinity; settings: in vivo
How it was run: (§2)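 Male Wistar rats (228−249 g) fasted 12 h, dosed orally in 0.5% methylcellulose. Blood drawn at 0, 0.5, 1, 1.5, 2, 4, 6, 12 and 24 h; plasma separated by centrifugation at 4 °C, stored at −80 °C, drug measured by LC–MS/MS, and PK parameters computed from the concentration–time data.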

Homo sapiens [13] = organism: Homo sapiens; assay: Selectivity ratio of IC50 for N-terminal GST-tagged recombinant human PDE3B (592 end residues) to IC50 for N-terminal GST-tagged full length recombinant human PDE5A1 catalytic domain
[14] = target: 3',5'-cyclic-AMP phosphodiesterase 4A (Homo sapiens) (UniProt P27815); assay: Inhibition of N-terminal GST-tagged full length recombinant human PDE4A1A expressed in Baculovirus infected Sf9 insect cells at 1.5 uM using FAM-cAMP as substrate after 1 hr by fluorescence polarization assay relative to control
[15] = Tmax in Wistar rat at 2 mg/kg, iv; assay type: ADME, organism-based; settings: in vivo
Homo sapiens [16] = organism: Homo sapiens; assay: Selectivity ratio of IC50 for N-terminal GST-tagged full length recombinant human PDE4A1A to IC50 for N-terminal GST-tagged full length recombinant human PDE5A1 catalytic domain
[17] = target: Dual 3',5'-cyclic-AMP and -GMP phosphodiesterase 11A (Homo sapiens, UniProt Q9HCR9); assay: Inhibition of N-terminal GST-tagged full length recombinant human PDE11A expressed in Baculovirus infected Sf9 insect cells using FAM-cAMP as substrate after 1 hr by fluorescence polarization assay
Dual 3',5'-cyclic-AMP and -GMP phosphodiesterase 11A, sequence (Q9HCR9 whole entry, the tested form may be a part): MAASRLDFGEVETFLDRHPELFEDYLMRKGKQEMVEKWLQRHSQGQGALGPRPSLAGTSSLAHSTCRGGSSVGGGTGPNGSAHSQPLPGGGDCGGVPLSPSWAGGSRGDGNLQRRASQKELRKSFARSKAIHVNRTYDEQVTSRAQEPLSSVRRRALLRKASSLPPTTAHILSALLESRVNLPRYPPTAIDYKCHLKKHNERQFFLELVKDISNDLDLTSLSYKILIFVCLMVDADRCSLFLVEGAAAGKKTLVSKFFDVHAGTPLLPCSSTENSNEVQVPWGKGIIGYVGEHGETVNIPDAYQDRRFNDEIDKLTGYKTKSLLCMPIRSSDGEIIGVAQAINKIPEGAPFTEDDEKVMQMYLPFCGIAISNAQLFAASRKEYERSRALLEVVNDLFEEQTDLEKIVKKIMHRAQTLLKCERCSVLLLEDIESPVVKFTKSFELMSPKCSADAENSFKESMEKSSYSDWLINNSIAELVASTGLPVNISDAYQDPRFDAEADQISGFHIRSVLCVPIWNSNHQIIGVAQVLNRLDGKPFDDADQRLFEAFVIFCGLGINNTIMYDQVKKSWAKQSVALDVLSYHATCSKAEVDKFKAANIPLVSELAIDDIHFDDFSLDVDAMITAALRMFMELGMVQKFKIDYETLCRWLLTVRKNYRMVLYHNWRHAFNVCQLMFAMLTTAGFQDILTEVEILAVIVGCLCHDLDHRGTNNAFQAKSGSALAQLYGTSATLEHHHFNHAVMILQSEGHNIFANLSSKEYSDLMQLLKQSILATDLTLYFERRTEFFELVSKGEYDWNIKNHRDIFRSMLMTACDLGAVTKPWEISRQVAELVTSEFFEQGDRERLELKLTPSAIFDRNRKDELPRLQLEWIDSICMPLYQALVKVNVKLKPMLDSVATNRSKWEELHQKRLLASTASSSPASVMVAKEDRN

[18] = target: cGMP-dependent 3',5'-cyclic phosphodiesterase (Homo sapiens) (UniProt O00408); assay: Inhibition of N-terminal FLAG-tagged human PDE2A1 (2 to 941 residues) expressed in Baculovirus infected Sf9 insect cells at 250 uM using FAM-cAMP as substrate after 1 hr by fluorescence polarization assay relative to control
[19] = Half life in Wistar rat at 15 mg/kg, po; assay type: ADME, organism-based; settings: in vivo
[20] = Cmax in Wistar rat at 15 mg/kg, po; assay type: ADME, organism-based; set-up: dose 15 mg/kg, route oral; settings: in vivo
[21] = target: Dual specificity calcium/calmodulin-dependent 3',5'-cyclic nucleotide phosphodiesterase 1A (Homo sapiens) (UniProt P54750); assay: Inhibition of N-terminal GST-tagged full length recombinant human PDE1A expressed in Baculovirus infected Sf9 insect cells at 8 uM using FAM-cAMP as substrate after 1 hr by fluorescence polarization assay relative to control
Dual specificity calcium/calmodulin-dependent 3',5'-cyclic nucleotide phosphodiesterase 1A (Homo sapiens), sequence (P54750 whole entry, the tested form may be a part): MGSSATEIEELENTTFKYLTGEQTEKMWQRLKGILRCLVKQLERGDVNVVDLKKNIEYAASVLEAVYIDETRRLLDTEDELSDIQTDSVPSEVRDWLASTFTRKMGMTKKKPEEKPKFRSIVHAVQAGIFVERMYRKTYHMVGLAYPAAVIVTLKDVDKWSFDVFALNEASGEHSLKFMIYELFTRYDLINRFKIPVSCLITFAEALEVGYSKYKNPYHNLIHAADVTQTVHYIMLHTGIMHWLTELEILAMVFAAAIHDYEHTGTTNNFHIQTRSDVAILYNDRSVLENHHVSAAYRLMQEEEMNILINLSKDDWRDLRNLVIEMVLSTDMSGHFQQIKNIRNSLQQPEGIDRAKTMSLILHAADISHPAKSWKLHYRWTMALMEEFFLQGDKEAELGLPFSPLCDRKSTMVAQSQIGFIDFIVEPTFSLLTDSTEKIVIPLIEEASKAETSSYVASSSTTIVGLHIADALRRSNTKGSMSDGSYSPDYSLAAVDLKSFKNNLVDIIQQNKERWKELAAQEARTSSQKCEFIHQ

Homo sapiens [22] = organism: Homo sapiens; assay: Selectivity ratio of IC50 for N-terminal GST-tagged full length recombinant human PDE1A to IC50 for N-terminal GST-tagged full length recombinant human PDE5A1 catalytic domain
[23] = Cmax in Wistar rat at 2 mg/kg, iv; assay type: ADME, organism-based; set-up: dose 2 mg/kg, route intravenous; settings: in vivo
[24] = AUC (0 to infinity) in Wistar rat at 2 mg/kg, iv; assay type: ADME, organism-based; set-up: dose 2 mg/kg, route intravenous, time infinity; settings: in vivo
[25] = AUC (0 to 24 hrs) in Wistar rat at 2 mg/kg, iv; assay type: ADME, organism-based; set-up: time < 24 hr, dose 2 mg/kg, route intravenous; settings: in vivo
[26] = target: cGMP-specific 3',5'-cyclic phosphodiesterase (Homo sapiens, UniProt O76074); assay: Inhibition of N-terminal GST-tagged full length recombinant human PDE5A1 catalytic domain expressed in Baculovirus infected Sf9 insect cells using FAM-cGMP as substrate after 1 hr by fluorescence polarization assay
Homo sapiens [27] = organism: Homo sapiens; assay: Selectivity ratio of IC50 for N-terminal GST-tagged full length recombinant human PDE11A to IC50 for N-terminal GST-tagged full length recombinant human PDE5A1 catalytic domain
[28] = AUC (0 to 24 hrs) in Wistar rat at 15 mg/kg, po; assay type: ADME, organism-based; set-up: time < 24 hr, dose 15 mg/kg, route oral; settings: in vivo; how it was run: as §2
[29] = Oral bioavailability in Wistar rat at 15 mg/kg; assay type: ADME, organism-based; settings: in vivo
[30] = target: Cone cGMP-specific 3',5'-cyclic phosphodiesterase subunit alpha' (Homo sapiens, UniProt P51160); assay: Inhibition of N-terminal GST-tagged full length recombinant human PDE6C expressed in Baculovirus infected Sf9 insect cells using […] as substrate after 1 hr by fluorescence polarization assay
Cone cGMP-specific 3',5'-cyclic phosphodiesterase subunit alpha', sequence (P51160 whole entry): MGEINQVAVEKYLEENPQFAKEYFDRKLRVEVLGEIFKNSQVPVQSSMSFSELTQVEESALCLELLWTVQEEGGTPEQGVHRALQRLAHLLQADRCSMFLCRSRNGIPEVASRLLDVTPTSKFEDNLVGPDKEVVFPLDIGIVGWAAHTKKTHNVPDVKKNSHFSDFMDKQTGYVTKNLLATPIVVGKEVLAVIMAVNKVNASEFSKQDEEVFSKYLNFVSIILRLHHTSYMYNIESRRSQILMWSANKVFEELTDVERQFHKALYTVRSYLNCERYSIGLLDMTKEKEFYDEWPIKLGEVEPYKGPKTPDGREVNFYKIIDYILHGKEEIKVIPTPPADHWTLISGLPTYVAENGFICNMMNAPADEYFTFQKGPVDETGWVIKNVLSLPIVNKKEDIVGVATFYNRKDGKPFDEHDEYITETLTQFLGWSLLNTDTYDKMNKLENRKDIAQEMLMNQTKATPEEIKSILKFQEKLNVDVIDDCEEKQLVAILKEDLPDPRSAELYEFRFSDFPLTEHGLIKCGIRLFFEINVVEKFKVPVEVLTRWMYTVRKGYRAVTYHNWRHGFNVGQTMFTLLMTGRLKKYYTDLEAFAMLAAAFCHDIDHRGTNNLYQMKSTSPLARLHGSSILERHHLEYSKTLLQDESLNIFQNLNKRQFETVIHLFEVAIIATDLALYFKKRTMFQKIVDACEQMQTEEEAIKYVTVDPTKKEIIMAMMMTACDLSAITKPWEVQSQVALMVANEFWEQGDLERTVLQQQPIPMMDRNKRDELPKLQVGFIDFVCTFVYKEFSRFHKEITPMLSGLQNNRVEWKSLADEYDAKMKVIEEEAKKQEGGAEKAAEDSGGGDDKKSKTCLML

[31] = target: cGMP-inhibited 3',5'-cyclic phosphodiesterase 3B (Homo sapiens) (UniProt Q13370); assay: Inhibition of N-terminal GST-tagged recombinant human PDE3B (592 end residues) expressed in Baculovirus infected Sf9 insect cells at 6 uM using FAM-cAMP as substrate after 1 hr by fluorescence polarization assay relative to control
[32] = target: Dual specificity calcium/calmodulin-dependent 3',5'-cyclic nucleotide phosphodiesterase 1A (Homo sapiens) (UniProt P54750); assay: Inhibition of N-terminal GST-tagged full length recombinant human PDE1A expressed in Baculovirus infected Sf9 insect cells at 6 uM using FAM-cAMP as substrate after 1 hr by fluorescence polarization assay relative to control
[33] = as §1; assay type: ADME, organism-based; set-up: dose 15 mg/kg, route oral, time infinity; settings: Wistar, in vivo; how it was run: as §2
[34] = Clearance in Wistar rat at 15 mg/kg, po; assay type: ADME, organism-based; settings: in vivo
[35] = target: cGMP-dependent 3',5'-cyclic phosphodiesterase (Homo sapiens) (UniProt O00408); assay: Inhibition of N-terminal FLAG-tagged human PDE2A1 (2 to 941 residues) expressed in Baculovirus infected Sf9 insect cells at 6 uM using FAM-cAMP as substrate after 1 hr by fluorescence polarization assay relative to control
[36] = target: 3',5'-cyclic-AMP phosphodiesterase 4A (Homo sapiens) (UniProt P27815); assay: Inhibition of N-terminal GST-tagged full length recombinant human PDE4A1A expressed in Baculovirus infected Sf9 insect cells at 1 uM using FAM-cAMP as substrate after 1 hr by fluorescence polarization assay relative to control

Structure (SMILES) | ED50 (Oryctolagus cuniculus) | MRT [1] | half-life [2] | clearance [3] | Activity (Thoracic aorta) | Tmax [4] | Vdss (Rattus norvegicus [6]) | Ratio IC50 (Homo sapiens [7]) | Vd [8] | MRT [10] | Ratio IC50 (Homo sapiens [11]) | Ratio IC50 (Homo sapiens [13]) | Tmax [15] | Ratio IC50 (Homo sapiens [16]) | IC50 [17] | half-life [19] | Cmax [20] | Ratio IC50 (Homo sapiens [22]) | Cmax [23] | AUC(0-inf) [24] | also measured
CCc1ccc([C@@H]2c3[nH]c4ccccc4c(=O)c3CN2c2ncc(-c3ccccn3)cn2)s1 | 0.0217 mg/kg | 2.9 h | 1.9 h | 287 mL/min/kg | >90% | 2.8 h | 181.3 L/kg | > 10000 | 72.7 L/kg | 6.7 h | 2.5 | > 10000 | 6 min | > 2500 | 2.7 nM | 4.3 h | 27.5 ng/mL | > 10000 | 308 ng/mL | 125 ng·h/mL | inhibition [5]: 7%; inhibition [9]: 39%; AUC (Rattus norvegicus [12]): 231.9 ng·h/mL; inhibition [14]: 10%; inhibition [18]: 81%; inhibition [21]: 9.5%; AUC(0-t) at 24 h [25]: 121 ng·h/mL; IC50 [26]: 0.52 nM; Ratio IC50 (Homo sapiens [27]): 5.2; AUC(0-t) at 24 h [28]: 225 ng·h/mL; bioavailability [29]: 24.7%; IC50 [30]: 1.2 nM
CCc1ccc([C@@H]2c3[nH]c4ccccc4c(=O)c3CN2c2ncc(-c3ccccn3)cn2)o1 | 0.0242 mg/kg | 3.1 h | 2.9 h | 533 mL/min/kg | >90% | 1.3 h | 420.9 L/kg | > 10000 | 124 L/kg | 9.4 h | 3.9 | > 10000 | 6 min | > 2500 | 5.1 nM | 7.8 h | 46.9 ng/mL | > 10000 | 89.2 ng/mL | 69.3 ng·h/mL | inhibition [31]: 9.5%; inhibition [32]: 6%; AUC(0-inf) [33]: 344 ng·h/mL; CL/F [34]: 550 mL/min/kg; inhibition [35]: 49%; AUC(0-t) at 24 h [25]: 67.9 ng·h/mL; IC50 [26]: 0.39 nM; Ratio IC50 (Homo sapiens [27]): 13.1; AUC(0-t) at 24 h [28]: 312 ng·h/mL; bioavailability [29]: 66.3%; inhibition [36]: 18%; IC50 [30]: 1.5 nM
